# Results published in PubChem BioAssay AID602171 (The Scripps Research Institute Molecular Screening Center, 2012).
# Target: Aryl hydrocarbon receptor (Homo sapiens) (UniProt P35869)
# Assay: DRE-driven luciferase activation via AHR – HG2L7.5c1 HepG2 cells, luminescence, AHR activator project, late-stage follow-up (AID 602171)
# Settings: HG2L7.5c1 HepG2 DRE-luciferase reporter, 24 h, at 10 µM, active compounds read high
# Outline: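 Assay system: HepG2 (HG2L7.5c1) cells with DRE-driven luciferase reporter. Compound: single 10 µM nominal dose from powder samples. Incubation: 24 h compound exposure, 37 °C. Signal: firefly luciferase luminescence of lysed cells. Read-out basis: % of maximal TCDD activation. Control set: TCDD at maximal inducing level as positive reference. Replication: three wells each.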
# Sequence of Aryl hydrocarbon receptor (Homo sapiens) (P35869 whole entry, looked up): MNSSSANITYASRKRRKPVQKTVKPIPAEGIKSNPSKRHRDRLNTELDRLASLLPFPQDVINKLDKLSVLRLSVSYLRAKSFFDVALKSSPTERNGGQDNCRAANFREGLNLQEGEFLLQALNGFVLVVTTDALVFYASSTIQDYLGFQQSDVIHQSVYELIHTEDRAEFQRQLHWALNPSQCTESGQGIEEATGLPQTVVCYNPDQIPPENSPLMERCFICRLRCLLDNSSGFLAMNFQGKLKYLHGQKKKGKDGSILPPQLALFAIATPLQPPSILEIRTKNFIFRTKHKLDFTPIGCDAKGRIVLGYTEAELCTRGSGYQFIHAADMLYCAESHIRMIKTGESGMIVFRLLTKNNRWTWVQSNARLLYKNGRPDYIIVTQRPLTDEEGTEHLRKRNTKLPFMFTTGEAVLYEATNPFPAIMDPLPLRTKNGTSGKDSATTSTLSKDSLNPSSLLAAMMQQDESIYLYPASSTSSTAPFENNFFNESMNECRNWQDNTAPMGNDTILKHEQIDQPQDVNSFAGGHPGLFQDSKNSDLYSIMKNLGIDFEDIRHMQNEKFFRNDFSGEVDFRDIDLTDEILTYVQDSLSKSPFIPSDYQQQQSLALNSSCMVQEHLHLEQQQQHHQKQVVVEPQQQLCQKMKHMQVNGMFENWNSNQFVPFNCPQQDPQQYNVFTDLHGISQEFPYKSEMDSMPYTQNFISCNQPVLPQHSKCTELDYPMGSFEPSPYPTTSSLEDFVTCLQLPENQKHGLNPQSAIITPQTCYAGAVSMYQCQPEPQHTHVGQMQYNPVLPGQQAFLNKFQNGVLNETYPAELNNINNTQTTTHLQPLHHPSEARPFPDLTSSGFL
row,Compound,activation (% of TCDD max) [%]
1,COc1cc2c(cc1NC(=O)Nc1ccc(C)cc1)oc1ccccc12,146
2,Cc1c(-c2ccn[nH]2)cc(NC(=O)c2ccc(Cl)cc2)c(=O)n1N,86
3,COc1ccc(C(=O)Nc2cc(OC)c(NC(=O)c3ccco3)cc2OC)cc1,125
4,COC(=O)c1ccccc1NC(=O)Cn1ccnc1,71
5,COc1ccccc1C(=O)Nc1ccc(N2CCCCC2)cc1,52
6,Cc1nnc(N2C(=O)c3cccc4c([N+](=O)[O-])ccc(c34)C2=O)s1,98
7,COc1ccccc1NC(=O)Nc1cccnc1,55
8,COc1ccc(NC(=O)c2cccc3c(Br)cccc23)cc1,128
9,Cc1ccc(Nc2ncccc2C(N)=O)cc1,166
10,CCC(=O)Nc1cc(OC)c(NC(=O)c2ccccc2)cc1OC,89
11,O=C(CN1CCOCC1)Nc1nc2ccc([N+](=O)[O-])cc2s1,85
12,O=C(Nc1ccon1)c1cnc2sccn2c1=O,75
13,Cn1c(C(=O)N2CCC(C(N)=O)CC2)cc2cc(Cl)ccc21,48
14,CN1CCN(CCCNC(=O)c2cc3c(-c4ccc(Cl)cc4)nn(C)c3s2)CC1,111
15,COc1ccc(Cl)cc1C(=O)Nc1ccc(N(C)C(C)=O)cc1,165

# Continued, values first:
row,activation (% of TCDD max) [%],Compound
1,105,CN(C)c1nc(N)nc(-c2nc3ccccc3s2)n1
2,99,Cc1ccc(-c2cc(-c3cccs3)[nH]n2)c(O)c1
3,113,COc1cc2ccccc2cc1C(=O)Nc1ccc(C)cc1
4,78,Cc1nc(N)nc(Nc2ccc(Cl)cc2)c1Br
5,126,CCOc1ccccc1NC(=O)c1ccc2nccnc2c1
6,41,CCOc1ccc(-c2cc(C)n3nc(C(N)=O)cc3n2)cc1
7,109,CCOC(=O)Cc1cc(-c2ccc(O)cc2)nc2ccc3ccccc3c12
8,82,Cc1csc(SCC(=O)Nc2ccc(Cl)cn2)n1
9,44,O=C(Nc1cccc(Cl)c1)c1cccnn1
10,197,O=C1c2ccccc2-c2nc3ccccc3nc21
11,34,CCCC(=O)Nc1nn(C)c2nc3cc(C)ccc3cc12
12,36,COc1ccccc1NC(=O)c1ccc2c(c1)nnn2C
13,88,Cc1cc(Nc2ccc(Br)cc2)n2nc(C)nc2n1
14,106,Cn1c(N)c(C(=O)Nc2ccccc2F)sc1=S
15,132,CCOc1ccc(NC(=O)c2cc3ccccc3cc2OC)cc1
16,104,CC(=O)c1ccc(NC(=O)c2cc(Cl)nc3ccccc23)cc1
17,88,COc1ccccc1NC(=O)c1ccc(C(=O)Nc2ccccc2OC)nc1
18,117,Cc1ccccc1-c1nc(-c2cccnc2)no1
